Compound activity: PubChem BioAssay, several laboratories
GPR7 antagonist = GPR7 receptor antagonists, primary screen, cell-based, fluorescence, single concentration. AID 1861, 2009. inhibition, % at 4.4 µM. actives 1.1% (n = 290,000). GPR7-expressing cells, fluorescence antagonist assay; in the data active means inhibition above about 16%, passing the limit was not always enough;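 further: cells stimulated with the agonist NPW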
TRPN1 ag = zebrafish TRPN1 channel agonists, primary screen, cell-based, HEK293, calcium fluorescence; HEK293 zebrafish TRPN1-YFP, Fluo-8 calcium fluorescence; 100% = response to 87 µM carbachol; AID 1424, 2008; activation, % at 3 µM; actives 0.18% (n = 220,000); transient receptor potential cation channel N1 (TRPN1/NompC), Danio rerio;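 active means activation above its plate's cutoff, the mean activation of test wells on that plate plus 3 SD, cut at about 19% in these data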
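Material: zebrafish TRPN1-YFP in HEK293 cells. Doses: one dose of 3 µM, 0.3% DMSO. Incubation: dye 1 h 37 °C plus 30 min RT. Measured by: intracellular calcium fluorescence with Fluo-8.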
TRPML3 agonist = human TRPML3 channel agonists, primary screen, cell-based, HEK293 TRPML3-YFP, Fluo-8 calcium fluorescence, 3 µM; Mucolipin-3 (Homo sapiens), Q8TDD5; 100% = the carbachol control signal; activation, % at 3 µM; actives 0.29% (n = 220,000); AID 1448, 2008;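 active means activation above its plate's cutoff, the mean activation of the plate's test wells plus 3 SD, cut at about 12% in these data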
Target sequence (Q8TDD5 whole entry, looked up): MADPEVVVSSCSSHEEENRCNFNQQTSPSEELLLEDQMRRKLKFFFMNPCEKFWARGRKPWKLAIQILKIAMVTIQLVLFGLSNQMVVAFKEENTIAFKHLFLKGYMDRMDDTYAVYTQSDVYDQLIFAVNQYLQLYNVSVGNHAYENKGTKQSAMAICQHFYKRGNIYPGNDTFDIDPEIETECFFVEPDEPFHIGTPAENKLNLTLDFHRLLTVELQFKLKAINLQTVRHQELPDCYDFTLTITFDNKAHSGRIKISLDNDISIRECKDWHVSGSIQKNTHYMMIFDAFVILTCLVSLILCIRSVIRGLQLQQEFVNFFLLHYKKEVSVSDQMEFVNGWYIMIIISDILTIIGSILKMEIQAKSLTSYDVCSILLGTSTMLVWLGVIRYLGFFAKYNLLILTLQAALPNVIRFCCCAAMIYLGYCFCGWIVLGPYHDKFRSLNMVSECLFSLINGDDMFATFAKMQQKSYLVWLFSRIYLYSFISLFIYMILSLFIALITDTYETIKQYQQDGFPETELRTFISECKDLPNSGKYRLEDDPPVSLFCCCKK
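Material: TRPML3-YFP stable HEK293 cells | Dosing: One concentration, 3 µM nominal, 0.3% DMSO | Timing: 125 s total fluorescence read per well | Technique: Fluo-8 calcium dye fluorescence, ex 470-495, em 515-575 nm | Measure: Percent activation from peak-to-basal fluorescence ratio, scaled between DMSO and carbachol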
CRFR2-BP ag = agonists of CRF-BP/CRF-R2 complex, primary screen, cell-based, HEK293, calcium dye fluorescence, uHTS; calcium dye fluorescence (FLIPR); percent of saturating CRF peptide response; activation, % at 13.2 µM; actives 0.46% (n = 350,000); AID 588473, 2011;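 active means activation of at least 50%, plus an integration ratio under a set limit after plate pattern correction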
CRFR2-BP antag = antagonists of CRF-BP/CRF-R2 complex, primary screen, cell-based, HEK293, calcium dye fluorescence, uHTS; CRF-induced calcium fluorescence; inhibition, % at 11.8 µM; actives 0.59% (n = 350,000);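 active means inhibition of the ligand-induced calcium signal above about 50% at the single tested concentration, limit read from the data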
Each line names hits and unclear results; the compound was inactive in the other large screens. Compounds with a hit are over-represented: about 2% of the library has one in this group of screens.

Cn1c2ccccc2c(=O)c2c(=O)n(C3CCCCC3)c(-c3cccs3)nc21	CRFR2-BP ag 116.1
CCN1/C(=C/C(C)=O)Sc2ccc(OC)cc21	none
CC12CCC(C(=NO)C1=O)C2(C)C (configuration not stated)	none (no result: GPR7 antagonist, TRPN1 ag, TRPML3 agonist)
CC1(C)CC(=O)C(C=Nc2ccc(C(=O)c3ccccc3)cc2N=CC2=C(O)CC(C)(C)CC2=O)=C(O)C1	CRFR2-BP ag 105
Cc1ccsc1/C=C1\Oc2cc(O)ccc2C1=O	CRFR2-BP ag 72.4 (no result: GPR7 antagonist, TRPN1 ag, TRPML3 agonist)
C(=Cc1c[nH]c2ccccc12)c1nccc2ccccc12	none (no result: GPR7 antagonist, TRPN1 ag, TRPML3 agonist)
COc1ccc(CCn2c(C3CCCCC3)nc3c(c(=O)c4ccccc4n3C)c2=O)cc1	TRPN1 ag 22.3, TRPML3 agonist 12.5, CRFR2-BP ag 61.9
Cc1ccc(S(=O)(=O)c2cc3c(=O)n4ccccc4nc3n(Cc3ccco3)c2=N)cc1	CRFR2-BP ag 66
CCN(C(=O)COc1cc(=O)n(CC)c2ccccc12)c1cc(Cl)ccc1OC	GPR7 antagonist 20
CC1(c2ccc(Cl)cc2)NC(=O)N(CC(=O)N2CCc3ccccc32)C1=O (configuration not stated)	CRFR2-BP ag 82 (no result: GPR7 antagonist, TRPN1 ag, TRPML3 agonist)
COc1ccc(-c2n(CC(=O)OC3CC(C)CCC3C(C)C)c3ccccc3[n+]2C)cc1 (configuration not stated)	GPR7 antagonist 93
CCOC(=O)c1sc(-c2ccc(C(F)(F)F)cc2)nc1O	CRFR2-BP ag 58, CRFR2-BP antag 54
O=C(CCN1CCCCC1)c1ccc2c(c1)OCO2	CRFR2-BP antag 51
COc1ccc(Cl)cc1C(=O)NC1CC(C)(C)NC(C)(C)C1	none (no result: GPR7 antagonist, TRPN1 ag, TRPML3 agonist)
Cc1ccsc1C(=O)NCCc1nnc2ccccn12	none (no result: TRPN1 ag, TRPML3 agonist)
Cc1cc(C)n2nc(CC(=O)NNC(=O)c3ccccc3Cl)nc2n1	CRFR2-BP antag 103 (no result: TRPN1 ag, TRPML3 agonist)
CS(=O)(=O)C1=NSC2=NC(=O)/C(=C\c3cccn3-c3ccc(Cl)cc3)C(=N)N21	CRFR2-BP antag 57
CC1C(=O)C(C)C(c2cc(Br)ccc2O)NC1c1cc(Br)ccc1O (configuration not stated)	CRFR2-BP antag 58 (no result: GPR7 antagonist, TRPN1 ag, TRPML3 agonist)
CCOC(=O)N(NC(=O)C(O)(C(C)C)C(C)C)c1ccccc1	none
CCOC(=O)Cn1c(C(F)(F)F)nc2nc(Cl)c(Cl)nc21	none (no result: GPR7 antagonist, TRPN1 ag, TRPML3 agonist)
COc1ccc(C(=O)N=C2SC3CS(=O)(=O)CC3N2Cc2ccccc2)cc1OC (configuration not stated)	none (no result: TRPN1 ag, TRPML3 agonist)
CCOC(=O)/C(=C\C=C1/Sc2cc(OCC)c(OCC)cc2N1CC)C(C)=O	TRPN1 ag 74, TRPML3 agonist 46, CRFR2-BP ag 322
O=c1oc2ccc(Cl)cc2nc1/C=C(\O)c1cccs1	none
CCCCN1CC(=O)N2[C@H]3c4ccc(OC)cc4OC[C@@H]3[C@H](c3ccccc3)[C@]2(C)C1=O	none (no result: GPR7 antagonist, TRPN1 ag, TRPML3 agonist)
O=C1NC[C@H](c2ccccc2)N(CCC23CC4CC(CC(C4)C2)C3)C1=O	none (no result: GPR7 antagonist, TRPN1 ag, TRPML3 agonist)
COc1ccccc1C(=O)NCCC(=O)N1CCCCC1	none (no result: TRPN1 ag, TRPML3 agonist)
N#Cc1ccc(-c2nc3cc(Cl)ccc3c(=O)n2O)cc1	none (no result: TRPN1 ag, TRPML3 agonist)
Cc1ccc(NC(=O)N(Cc2ccco2)Cc2cc3cc(C)cc(C)c3nc2Cl)cc1	none (no result: CRFR2-BP ag, CRFR2-BP antag)
Cc1c(C(=O)NN)nn(-c2ccc(Cl)cc2)c(=O)c1C#N	CRFR2-BP antag 82
Brc1ccc(C2=CC(c3cccs3)n3ncnc3N2)cc1 (configuration not stated)	CRFR2-BP ag 318.2
COc1ccccc1NC(=O)C1CCCN(S(=O)(=O)c2ccc3c(c2)CC(C)N3C(C)=O)C1 (configuration not stated)	none (no result: TRPN1 ag, TRPML3 agonist)
Fc1ccc(C2=CC(c3ccco3)n3ncnc3N2)cc1 (configuration not stated)	CRFR2-BP ag 65.0
Cc1ccc(C(=O)NNC(=O)Cc2nc3nc(C)cc(C)n3n2)cc1	none (no result: TRPN1 ag, TRPML3 agonist)
OCC[n+]1ccc(/C=C/c2c[nH]c3ccccc23)cc1	CRFR2-BP ag 118.9
COc1ccc(/C=C2\CCCc3c2nc2ccccc2c3C(=O)O)cc1OC	TRPN1 ag 40, TRPML3 agonist 19 (no result: CRFR2-BP ag, CRFR2-BP antag)
CSC1=NCCN1C(=O)Cc1ccc(Cl)cc1	CRFR2-BP antag 50.2
CN(CC(=O)NCc1ccc(F)cc1)S(=O)(=O)c1ccc(Br)s1	CRFR2-BP antag 72 (no result: TRPN1 ag, TRPML3 agonist)
CC[C@H]1c2[nH]c3ccccc3c2C[C@H]2C(=O)N(c3ccc(F)cc3)C(=O)N21	none (no result: GPR7 antagonist, TRPN1 ag, TRPML3 agonist)
CCOc1ccc(CCNC(=O)COC(=O)c2nn(C)c(=O)c3ccccc23)cc1OCC	none (no result: GPR7 antagonist, TRPN1 ag, TRPML3 agonist)
O=C(N/N=C\c1c(O)ccc2ccccc12)c1ccc(O)cc1	none (no result: TRPN1 ag, TRPML3 agonist)
CCCc1cc(=O)[nH]c(SCC(=O)Nc2ccc(OC(F)F)cc2)n1	CRFR2-BP antag 66
Cn1c(SCc2ccccc2)nc(N)c(N=O)c1=O	none (no result: GPR7 antagonist, TRPN1 ag, TRPML3 agonist)
CC(C(=O)O)n1ncc2ccccc2c1=O (configuration not stated)	none
CCOc1ccccc1N=C1SC(CC(=O)Nc2ccc(OC)cc2OC)C(=O)N1CCC1=CCCCC1 (configuration not stated)	CRFR2-BP antag 57
Cc1noc(C)c1S(=O)(=O)Nc1ccc2c(c1)C(=O)N([C@H](C)CO)C[C@H](C)[C@@H](CN(C)C(=O)NC1CCCCC1)O2	none (no result: GPR7 antagonist, TRPN1 ag, TRPML3 agonist)
Nc1ccc(C(=O)Nc2cccc3ncccc23)cc1	none (no result: TRPN1 ag, TRPML3 agonist)
CC(OC(=O)c1ccc(S(=O)(=O)NCc2ccco2)cc1)C(=O)Nc1ccccc1 (configuration not stated)	none (no result: GPR7 antagonist, TRPN1 ag, TRPML3 agonist)
CC(C)(C)c1ccc(C(=O)CC(=O)c2cc(Cl)ccc2O)cc1	none
CC(=O)Nc1ccc(S(=O)(=O)NCCC(=O)Nc2cc(C)ccn2)cc1	none (no result: GPR7 antagonist, TRPN1 ag, TRPML3 agonist)
Clc1ccccc1NN(Cc1ccncc1)c1ccccc1Cl	CRFR2-BP antag 53 (no result: GPR7 antagonist, TRPN1 ag, TRPML3 agonist)
O=C(NCc1ccccn1)c1nc(Cn2ccc([N+](=O)[O-])n2)no1	none (no result: TRPN1 ag, TRPML3 agonist)
Cc1ccc2oc(=O)c(/C=C(\O)c3cccs3)nc2c1	CRFR2-BP ag 120
COc1ccc(Cl)cc1NC(=O)C(C)NC(c1ccccc1)c1ccccc1 (configuration not stated)	CRFR2-BP antag 53
O=c1oc(-c2ccccc2)nc2sc3c(c12)CCC3	none
CN(CC(=O)Nc1ccc(Cl)c(C(F)(F)F)c1)C(=O)C1(c2ccccc2)CC1	none (no result: GPR7 antagonist, TRPN1 ag, TRPML3 agonist)
N/C(=N\OC(=O)COc1ccc(Br)cc1)c1ccncc1	CRFR2-BP antag 59.0
COc1cc(OC)cc(C(=O)NC(=S)NNC(=O)[C@H]2C[C@@H]2c2ccccc2)c1	TRPN1 ag 34, TRPML3 agonist 19, CRFR2-BP ag 163
Cc1ccc(-c2nc3c(Cl)cc(Cl)cc3c(=O)n2O)cc1	CRFR2-BP ag 66 (no result: TRPN1 ag, TRPML3 agonist)
COC(=O)c1ccc2nc3c(cc2c1)[C@@H]1CCN2C(=O)CCC[C@H](C3)[C@H]12	CRFR2-BP antag 87 (no result: GPR7 antagonist, TRPN1 ag, TRPML3 agonist)
COc1cccc2c1C(=O)c1c(O)c3c(c(O)c1C2=O)CC(O)(C(C)=O)CC3OC1CC(O)C(O)C(C)O1 (configuration not stated)	CRFR2-BP ag 96.3 (no result: GPR7 antagonist, TRPN1 ag, TRPML3 agonist)
